{
  "source": "ChEMBL document CHEMBL1140925",
  "about": "“Nuclear factor-kappaB mediated inhibition of cytokine production by imidazoline scaffolds” (J Med Chem, 2009)",
  "key": {"HeLa [1]": {"test_system": "HeLa", "test": "Effect on cell cycle arrest in TNF-alpha-stimulated human HeLa cells assessed as cell aggregate level at 0.1 uM after 8 hrs by propidium iodide-based flow cytometry", "assay_type": "functional"}, "HeLa [2]": {"test_system": "HeLa", "test": "Cell cycle arrest in TNF-alpha-stimulated human HeLa cells transfected with NFkappaB-Luc assessed as accumulation at diploid G2 phase at 0.5 uM after 8 hrs by propidium iodide-based flow cytometry", "assay_type": "functional", "procedure,_shortened": "(§1)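 HeLa NF-κB-luc cells (stable, hygromycin-selected) were treated with vehicle (1% DMSO) or compound at 40–0.2 µM final for 8 h at 37 °C, 5% CO2. Adherent cells were trypsinized, resuspended in PBS/50% FBS, fixed overnight in 70% ice-cold ethanol and washed with cold PBS/10% FBS, then analysed for cell cycle by flow cytometry.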"}, "HeLa [3]": {"test_system": "HeLa", "test": "Cell cycle arrest in TNF-alpha-stimulated human HeLa cells transfected with NFkappaB-Luc assessed as accumulation at diploid stage at 1 uM after 8 hrs by propidium iodide-based flow cytometry", "assay_type": "functional"}, "HeLa [4]": {"test_system": "HeLa", "test": "Cell cycle arrest in TNF-alpha-stimulated human HeLa cells transfected with NFkappaB-Luc assessed as accumulation at diploid G1 phase at 0.5 uM after 8 hrs by propidium iodide-based flow cytometry", "assay_type": "functional", "procedure,_shortened": "as §1"}, "HeLa [5]": {"test_system": "HeLa", "test": "Cell cycle arrest in human HeLa cells transfected with NFkappaB-Luc assessed as accumulation at diploid stage at 20 uM after 8 hrs by propidium iodide-based flow cytometry", "assay_type": "functional", "procedure,_shortened": "as §1"}, "HeLa [6]": {"test_system": "HeLa", "test": "Cell cycle arrest in TNF-alpha-stimulated human HeLa cells transfected with NFkappaB-Luc assessed as accumulation at S phase at 1 uM after 8 hrs by propidium iodide-based flow cytometry", "assay_type": "functional"}, "[7]": {"test": "Cytotoxicity against human whole blood IL-1-beta-stimulated lymphocytes assessed as survival cell count in millions at 10 uM by trypan blue staining based hemocytometer"}, "HeLa [8]": {"test_system": "HeLa", "test": "Effect on cell cycle arrest in TNF-alpha-stimulated human HeLa cells assessed as cell aggregate level at 20 uM after 8 hrs by propidium iodide-based flow cytometry", "assay_type": "functional"}, "[9]": {"test": "Inhibition of TNF-alpha-induced NF-kappaB-mediated transcription expressed in human HeLa cells co-transfected with renilla luciferase-TK gene preincubated for 30 mins before TNFalpha challenge measured after 8 hrs by dual-glo luciferase reporter gene assay", "assay_type": "cell-based", "procedure,_shortened": "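HeLa cells were transiently cotransfected (lipofectamine 2000, 5–6 h) with 6×κB pNF-κB-luc and the pRL-TK Renilla control, then grown 24 h. They were pretreated 30 min with 0.312–20 µM (1% DMSO vehicle), then stimulated with 25 ng/mL TNF-α for 8 h at 37 °C. Dual-Glo firefly signal was normalized to Renilla luminescence.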"}},
  "data": [
    {"smiles": "CCOC(=O)[C@]1(c2ccccc2)N=C(c2ccccc2)N(Cc2ccccc2)[C@@H]1c1ccccc1", "note": "(racemic)", "values": [
      {"measurement": "Activity", "setting": "HeLa [1]", "result": 0, "unit": "%"},
      {"measurement": "Activity", "setting": "HeLa [2]", "result": 13.4, "unit": "%"},
      {"measurement": "Activity", "setting": "HeLa [3]", "result": 100, "unit": "%"},
      {"measurement": "Activity", "setting": "HeLa [4]", "result": 64.08, "unit": "%"},
      {"measurement": "Activity", "setting": "HeLa [5]", "result": 100, "unit": "%"},
      {"measurement": "Activity", "setting": "HeLa [6]", "result": 22.9, "unit": "%"},
      {"measurement": "Activity", "setting": "[7]", "result": 1.48, "unit": "mL⁻¹"},
      {"measurement": "Activity", "setting": "HeLa [8]", "result": 0, "unit": "%"},
      {"measurement": "EC50", "setting": "[9]", "result": 4.67, "unit": "µM"}
    ]}
  ]
}
